Measurements published in ChEMBL document CHEMBL4138177, “Design and synthesis of short amphiphilic cationic peptidomimetics based on biphenyl backbone as antibacterial agents” (Eur J Med Chem, 2018).
Values after ≈ are worked out from the molar mass of the structure shown. Active and inactive are the calls of the source. The calls are words filed in the database; no cut-off is given here.

Assays:
[1] = system: Staphylococcus aureus; experiment: Antimicrobial activity against Staphylococcus aureus SA38 after 18 to 24 hrs by spectrophotometry based broth micro dilution assay; format: functional; conditions: read-out: MIC100
Procedure, shortened: (§1)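 CLSI broth microdilution. Mid-log cells grown in MHB at 37 °C, shaken 120 rpm, washed three times in PBS pH 7.4, diluted in fresh MHB to a final 1–2 × 10⁵ cfu/mL. Two-fold serial dilutions from 250 down to 3.9 µM. Incubated 18–24 h at 37 °C, 120 rpm. A600 read; MIC taken as the lowest concentration giving 100% growth inhibition. Triplicate, three independent experiments.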

[2] = system: Escherichia coli; experiment: Antimicrobial activity against Escherichia coli K-12 after 18 to 24 hrs by spectrophotometry based broth micro dilution assay; format: functional; conditions: read-out: MIC100; procedure, shortened: as §1
[3] = system: Pseudomonas aeruginosa; experiment: Antimicrobial activity against Pseudomonas aeruginosa PAO1 after 18 to 24 hrs by spectrophotometry based broth micro dilution assay; format: functional; conditions: read-out: MIC100; procedure, shortened: as §1
[4] = system: MRC5; experiment: Cytotoxicity against human MRC5 cells after 72 hrs by Alamar blue staining-based spectrophotometric analysis; format: cell-based; conditions: for IC50: Homo sapiens, MRC5, 72 h; for Activity: human, mrc5, 72 h
Procedure, shortened: (§2)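 MRC-5 lung fibroblasts grown in MEM with 10% FCS, 37 °C, 5% CO₂. Seeded at 2 × 10⁴ cells/well to confluence, then treated 24 h later for 72 h. Medium replaced with 10% Alamar blue for 6 h and absorbance read. Viability expressed as % of untreated cells and IC50 derived. Triplicate, three independent experiments.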

[5] = system: MRC5; experiment: Cytotoxicity against human MRC5 cells up to 350 uM after 72 hrs by Alamar blue staining-based spectrophotometric analysis; format: cell-based; conditions: mrc5, 72 h; procedure, shortened: as §2
[6] = system: Lipid bilayer; experiment: Binding affinity to negatively charged tethered bilayer lipid membranes assessed as increase in membrane conduction response at 0.1 to 100 uM by electrochemical impedance spectroscopic analysis
Procedure, shortened: (§3)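 Tethered bilayer membranes formed from a mobile phase of 70% diphytanyl-glycero-phosphatidylcholine and 30% diphytanyl-diglyceride ether (3 mM in ethanol), associated for 2 min, then washed with PBS to give zwitterionic membranes. A variant mobile phase gave negatively charged membranes. Conduction and capacitance measured by AC impedance spectroscopy with Lev-Mar fitting. Triplicate.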

[7] = system: Lipid bilayer; experiment: Binding affinity to zwitterionic tethered bilayer lipid membranes assessed as increase in membrane conduction response by electrochemical impedance spectroscopic analysis; procedure, shortened: as §3
[8] = system: Lipid bilayer; experiment: Binding affinity to negatively charged tethered bilayer lipid membranes assessed as increase in membrane capacitance changes at 0.1 to 100 uM by electrochemical impedance spectroscopic analysis; procedure, shortened: as §3
[9] = system: Lipid bilayer; experiment: Binding affinity to zwitterionic tethered bilayer lipid membranes assessed as increase in membrane capacitance changes at 0.1 to 100 uM by electrochemical impedance spectroscopic analysis; procedure, shortened: as §3
[10] = system: Lipid bilayer; experiment: Binding affinity to negatively charged tethered bilayer lipid membranes assessed as increase in membrane capacitance changes at 10 uM by electrochemical impedance spectroscopic analysis; procedure, shortened: as §3
[11] = system: Lipid bilayer; experiment: Binding affinity to zwitterionic tethered bilayer lipid membranes assessed as increase in membrane capacitance changes at 10 uM by electrochemical impedance spectroscopic analysis; procedure, shortened: as §3
[12] = system: Staphylococcus aureus; experiment: Antibiofilm activity against Staphylococcus aureus SA38 assessed as inhibition of biofilm formation at 250 uM after 24 hrs by crystal violet staining based assay relative to control; format: functional; conditions: SA38, 24 h
Procedure, shortened: (§4)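 Overnight culture diluted 1:20 in LB and grown overnight at 37 °C, 150 rpm, in 96-well plates. Compounds added at 250 µM from DMSO stock; controls received equal DMSO. Incubated overnight at 37 °C, 150 rpm. Biofilm on polystyrene quantified by crystal violet staining. Triplicate, three independent experiments.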

[13] = system: Escherichia coli; experiment: Antibiofilm activity against Escherichia coli K-12 assessed as inhibition of biofilm formation at 250 uM after 24 hrs by crystal violet staining based assay relative to control; format: functional; conditions: K-12, 24 h; procedure, shortened: as §4
[14] = system: Staphylococcus aureus; experiment: Induction of cytoplasmic membrane disruption in Staphylococcus aureus SA38 at 31.2 uM measured within 3 mins by diSC3-5 dye-based luminescence spectrophotometric analysis; format: functional, organism-based
[15] = system: Staphylococcus aureus; experiment: Antibiofilm activity against drug-resistant pre-formed Staphylococcus aureus biofilms assessed as inhibition of biomass formation at 4 times MIC; format: functional
[16] = system: Staphylococcus aureus; experiment: Induction of cytoplasmic membrane disruption in Staphylococcus aureus SA38 at 7.8 to 62.5 uM measured within 3 mins by diSC3-5 dye-based luminescence spectrophotometric analysis; format: functional, organism-based
[17] = system: Escherichia coli; experiment: Induction of cytoplasmic membrane disruption in Escherichia coli K-12 at 3.9 to 31.2 uM by diSC3-5 dye-based luminescence spectrophotometric analysis; format: functional, organism-based

Row | SMILES | MIC [1] | MIC [2] | MIC [3] | Activity [8] | Activity [9] | Activity [10] | Activity [11] | IC50 [4] | Activity [4] | Activity [5] | Activity [6] | Activity [7] | inhibition at 250 µM [12] | inhibition at 250 µM [13] | Activity [14] | inhibition (INH) [15] | Activity [16] | Activity [17]
1 | N=C(N)NCCNC(=O)[C@H](Cc1c[nH]c2ccccc12)NC(=O)[C@@H](N)Cc1ccccc1 | > 250 µM | > 125 µM |  |  |  |  |  |  |  |  |  |  |  |  |  |  |  | 
2 | COC(=O)[C@H](CCCCN)NC(=O)c1cccc(-c2cccc(NC(=O)[C@@H](N)Cc3c[nH]c4ccccc34)c2)c1 | 31.2 µM (≈ 16.9 µg/mL) | > 125 µM | > 250 µM |  |  |  |  |  |  |  |  |  |  |  |  |  |  | 
3 | N=C(N)NCCNC(=O)c1cccc(-c2cccc(N)c2)c1 | 62.5 µM (≈ 18.6 µg/mL) | > 125 µM | > 250 µM |  |  | inactive | inactive |  |  |  |  |  |  |  |  |  |  | 
4 | COC(=O)[C@H](CCCNC(=N)N)NC(=O)c1cccc(-c2cccc(NC(=O)[C@@H](N)Cc3c[nH]c4ccccc34)c2)c1 | 62.5 µM (≈ 35.6 µg/mL) | > 125 µM | > 250 µM |  |  |  |  | > 300 µM | Dose-dependent effect | Non-Toxic |  |  |  |  |  |  |  | 
5 | NCCCC[C@H](NC(=O)c1cccc(-c2cccc(NC(=O)[C@@H](N)Cc3c[nH]c4ccccc34)c2)c1)C(=O)NCCN | 31.2 µM (≈ 17.8 µg/mL) | > 125 µM | > 250 µM |  |  |  |  |  |  |  |  |  |  |  |  |  |  | 
6 | N=C(N)NCCNC(=O)c1cccc(-c2cccc(NC(=O)[C@@H](N)Cc3c[nH]c4ccccc34)c2)c1 | 62.5 µM (≈ 30.2 µg/mL) | > 125 µM | > 250 µM |  |  |  |  | > 300 µM | Dose-dependent effect | Non-Toxic |  |  | 41% | 39% |  |  |  | 
7 | CC[C@H](C)[C@H](NC(=O)[C@H](CCCCN)NC(=O)[C@H](CCC(=O)O)NC(=O)[C@H](CCCCN)NC(=O)[C@H](CO)NC(=O)[C@H](CCCCN)NC(=O)[C@H](CCCNC(=N)N)NC(=O)[C@H](Cc1ccccc1)NC(=O)[C@H](Cc1ccccc1)NC(=O)[C@H](CC(=O)O)NC(=O)CNC(=O)[C@H](CC(C)C)NC(=O)[C@@H](N)CC(C)C)C(=O)NCC(=O)N[C@@H](CCCCN)C(=O)N[C@@H](CCC(=O)O)C(=O)N[C@@H](Cc1ccccc1)C(=O)N[C@@H](CCCCN)C(=O)N[C@@H](CCCNC(=N)N)C(=O)N[C@H](C(=O)N[C@H](C(=O)N[C@@H](CCC(N)=O)C(=O)N[C@@H](CCCNC(=N)N)C(=O)N[C@H](C(=O)N[C@@H](CCCCN)C(=O)N[C@@H](CC(=O)O)C(=O)N[C@@H](Cc1ccccc1)C(=O)N[C@@H](CC(C)C)C(=O)N[C@@H](CCCNC(=N)N)C(=O)N[C@@H](CC(N)=O)C(=O)N[C@@H](CC(C)C)C(=O)N[C@H](C(=O)N1CCC[C@H]1C(=O)N[C@@H](CCCNC(=N)N)C(=O)N[C@H](C(=O)N[C@@H](CCC(=O)O)C(=O)N[C@@H](CO)C(=O)O)[C@@H](C)O)C(C)C)[C@@H](C)CC)C(C)C)[C@@H](C)CC [CATHELICIDIN] |  |  |  |  |  |  |  |  |  |  |  |  |  |  |  | 40% |  | 
8 | NCCNC(=O)c1cccc(-c2cccc(NC(=O)[C@@H](N)Cc3c[nH]c4ccccc34)c2)c1 | 125 µM (≈ 55.2 µg/mL) | > 125 µM | > 250 µM |  |  |  |  |  |  |  |  |  |  |  |  |  |  | 

Second part, led by results:

Row | MIC [1] | MIC [2] | MIC [3] | Activity [8] | Activity [9] | Activity [10] | Activity [11] | SMILES | IC50 [4] | Activity [4] | Activity [5] | Activity [6] | Activity [7] | inhibition at 250 µM [12] | inhibition at 250 µM [13] | Activity [14] | inhibition (INH) [15] | Activity [16] | Activity [17]
9 | 31.2 µM (≈ 22.4 µg/mL) | 125 µM (≈ 89.6 µg/mL) | 250 µM (≈ 179 µg/mL) | Dose-dependent effect | inactive | Active | Active | COC(=O)[C@H](CCCNC(=N)N)NC(=O)c1cccc(-c2cccc(NC(=O)[C@H](Cc3c[nH]c4ccccc34)NC(=O)[C@@H](N)Cc3ccccc3)c2)c1 | > 300 µM | Dose-dependent effect | Non-Toxic | inactive | Dose-dependent effect |  |  |  |  |  | 
10 | 31.2 µM (≈ 21.5 µg/mL) | 125 µM (≈ 86.1 µg/mL) | 250 µM (≈ 172 µg/mL) | Dose-dependent effect | Dose-dependent effect | Active | Active | COC(=O)[C@H](CCCCN)NC(=O)c1cccc(-c2cccc(NC(=O)[C@H](Cc3c[nH]c4ccccc34)NC(=O)[C@@H](N)Cc3ccccc3)c2)c1 | > 300 µM | Dose-dependent effect | Non-Toxic | inactive | Dose-dependent effect |  |  |  |  |  | 
11 | 62.5 µM (≈ 36.8 µg/mL) | > 125 µM | 250 µM (≈ 147 µg/mL) |  |  |  |  | NCCNC(=O)c1cccc(-c2cccc(NC(=O)[C@H](Cc3c[nH]c4ccccc34)NC(=O)[C@@H](N)Cc3ccccc3)c2)c1 |  |  |  |  |  |  |  |  |  |  | 
12 | 15.6 µM (≈ 9.84 µg/mL) | 31.2 µM (≈ 19.7 µg/mL) | 250 µM (≈ 158 µg/mL) | Dose-dependent effect | Dose-dependent effect | Active | Active | N=C(N)NCCNC(=O)c1cccc(-c2cccc(NC(=O)[C@H](Cc3c[nH]c4ccccc34)NC(=O)[C@@H](N)Cc3ccccc3)c2)c1 | > 300 µM | Dose-dependent effect | Non-Toxic | inactive | Dose-dependent effect |  |  |  |  |  | 
13 | 31.2 µM (≈ 22.4 µg/mL) | 31.2 µM (≈ 22.4 µg/mL) | 250 µM (≈ 179 µg/mL) | Dose-dependent effect | Dose-dependent effect | Active | Active | NCCCC[C@H](NC(=O)c1cccc(-c2cccc(NC(=O)[C@H](Cc3c[nH]c4ccccc34)NC(=O)[C@@H](N)Cc3ccccc3)c2)c1)C(=O)NCCN | > 300 µM | Dose-dependent effect | Non-Toxic | inactive | Dose-dependent effect | 30% | 8% | Active |  |  | 
14 | 31.2 µM (≈ 23.7 µg/mL) | 15.6 µM (≈ 11.8 µg/mL) |  |  |  |  |  | N=C(N)NCCNC(=O)[C@H](CCCCN)NC(=O)c1cccc(-c2cccc(NC(=O)[C@H](Cc3c[nH]c4ccccc34)NC(=O)[C@@H](N)Cc3ccccc3)c2)c1 | > 300 µM | Dose-dependent effect | Non-Toxic |  |  |  |  | Active |  |  | 
15 | 15.6 µM (≈ 12.3 µg/mL) | 7.8 µM (≈ 6.14 µg/mL) |  |  |  |  |  | N=C(N)NCCC[C@H](NC(=O)c1cccc(-c2cccc(NC(=O)[C@H](Cc3c[nH]c4ccccc34)NC(=O)[C@@H](N)Cc3ccccc3)c2)c1)C(=O)NCCNC(=N)N | > 300 µM | Dose-dependent effect | Non-Toxic |  |  |  |  |  |  | Active | Active
